Legend:
Rattus norvegicus [1] = organism: Rattus norvegicus; test: Cardiotoxicity in rat assessed as increase in cardiac contractility at plasma concentration of 4.7 ug/ml; type: toxicity, organism-based
[2] = molecular target: T1, Transient receptor potential cation channel subfamily V member 3 (Homo sapiens) (UniProt Q8NET8); test: Antagonist activity at human TRPV3 expressed in recombinant HEK293 cells assessed as inhibition of 2-APB induced calcium flux by FLIPR analysis; type: cell-based
T1 sequence (whole entry): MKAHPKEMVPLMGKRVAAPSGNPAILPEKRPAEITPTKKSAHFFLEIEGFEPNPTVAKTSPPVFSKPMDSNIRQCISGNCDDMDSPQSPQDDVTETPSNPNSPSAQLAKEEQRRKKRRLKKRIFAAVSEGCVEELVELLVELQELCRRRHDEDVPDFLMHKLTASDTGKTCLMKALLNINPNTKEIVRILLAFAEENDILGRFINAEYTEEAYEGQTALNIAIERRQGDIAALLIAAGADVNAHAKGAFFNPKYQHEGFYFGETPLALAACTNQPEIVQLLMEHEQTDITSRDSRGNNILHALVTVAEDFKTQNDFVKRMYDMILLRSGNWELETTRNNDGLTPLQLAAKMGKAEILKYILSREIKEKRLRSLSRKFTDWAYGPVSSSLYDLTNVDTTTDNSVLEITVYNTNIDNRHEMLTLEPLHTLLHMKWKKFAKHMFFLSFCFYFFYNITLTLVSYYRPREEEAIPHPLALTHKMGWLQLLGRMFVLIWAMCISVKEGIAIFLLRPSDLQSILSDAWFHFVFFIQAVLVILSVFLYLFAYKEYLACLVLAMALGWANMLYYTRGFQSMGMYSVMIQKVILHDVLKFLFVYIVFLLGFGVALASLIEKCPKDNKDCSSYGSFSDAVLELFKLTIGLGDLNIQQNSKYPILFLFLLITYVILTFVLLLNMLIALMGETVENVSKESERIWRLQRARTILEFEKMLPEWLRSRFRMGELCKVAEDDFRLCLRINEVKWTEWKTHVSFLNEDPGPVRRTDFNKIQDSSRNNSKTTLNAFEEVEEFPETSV
Outline: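 HEK293 cells stably expressing human TRPV3 (I25V variant), plated the day before in DMEM + 10% FBS at 37 °C, 5% CO2. Calcium 4 dye loaded in Ca/Mg-free HEPES D-PBS pH 7.4 for 1–2 h at room temperature. Compound dilutions added with 3 min baseline, then 2-APB at 60 µM final; Ca2+ flux read 3 min on FLIPR. Kb from at least duplicates, averaged across independent runs.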

Rattus norvegicus [3] = organism: Rattus norvegicus; test: Cardiotoxicity in rat assessed as increase in mean arterial pressure; type: toxicity, organism-based, Artery; details: in vivo
[4] = molecular target: T2, Nuclear receptor subfamily 1 group I member 2 (Homo sapiens, UniProt O75469); test: Activation of human PXR; type: ADME; details: human
T2 sequence (O75469 whole entry): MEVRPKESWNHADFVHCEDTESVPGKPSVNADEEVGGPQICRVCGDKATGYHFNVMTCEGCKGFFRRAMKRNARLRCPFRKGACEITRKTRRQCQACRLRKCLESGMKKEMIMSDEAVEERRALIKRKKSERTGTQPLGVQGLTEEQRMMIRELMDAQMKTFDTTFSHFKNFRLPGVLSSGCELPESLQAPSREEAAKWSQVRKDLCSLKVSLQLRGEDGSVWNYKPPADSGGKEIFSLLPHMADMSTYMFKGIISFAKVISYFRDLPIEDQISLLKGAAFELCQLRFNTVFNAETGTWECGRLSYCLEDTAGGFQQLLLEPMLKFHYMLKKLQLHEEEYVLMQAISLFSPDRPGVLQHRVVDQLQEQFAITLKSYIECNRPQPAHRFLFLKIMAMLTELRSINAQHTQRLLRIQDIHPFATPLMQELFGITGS

Liver microsome [5] = test: Unbound intrinsic clearance in rat liver microsomes after 5 hrs by LC-MS/MS analysis; type: ADME
Outline: (§1)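 Microsomal stability run in an automated high-throughput plate format. Intrinsic clearance corrected for nonspecific microsomal binding using measured unbound fraction (fu,mic), reported as unbound Clint in L/h/kg.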

Liver microsome [6] = test: Unbound intrinsic clearance in human liver microsomes after 5 hrs by LC-MS/MS analysis; type: ADME; outline: as §1

SMILES	Kb [2] [nM]	Activity [4]	CL free (Liver microsome [5]) [mL/min/kg]	CL free (Liver microsome [6]) [mL/min/kg]	Activity (Rattus norvegicus [1])	Activity (Rattus norvegicus [3])
O[C@H](c1ccccn1)[C@]1(c2cccc(OC(F)(F)F)c2)C[C@H](O)C1	40	Not Active	120	150	Non-toxic	Non-toxic
C[C@]1(O)C[C@@](c2cccc(C(F)(F)F)c2)([C@H](O)c2ccccn2)C1	300	Not Active	317	150	Non-toxic	Non-toxic
O[C@]1(c2ccccn2)CC[C@@H](c2ccc(C(F)(F)F)cc2)C1	130	–	7670	383	–	–
O[C@H](c1ccccn1)[C@]1(c2ccnc(C(F)(F)F)c2)C[C@H](O)C1	60	Not Active	50	33	Non-toxic	Non-toxic
C[C@]1(c2ccc(OC(F)(F)F)cc2)C[C@@](O)(c2ccccn2)CO1	2460	–	150	120	–	–
O[C@H](c1ccccn1)[C@]1(c2ccc(C(F)(F)F)cc2)C[C@@H](O)C1	1870	Not Active	50	33	Non-toxic	Non-toxic
C[C@]1(O)C[C@@](c2cccc(OC(F)(F)F)c2)([C@H](O)c2ccccn2)C1	280	Not Active	200	167	Non-toxic	Non-toxic
C[C@@]1(c2ccc(OC(F)(F)F)cc2)C[C@@](O)(c2ccccn2)CO1 (single isomer, unassigned)	1120	–	333	67	–	–
OC(c1ccccn1)C1(c2ccc(C(F)(F)F)cc2)CNC1 (stereo unspecified)	6680	–	50	33	–	–
C[C@]1(O)C[C@@](c2ccc(OC(F)(F)F)cc2)([C@@H](O)c2ccccn2)C1	> 10400	Not Active	100	50	Non-toxic	Non-toxic
C[C@@]1(c2ccc(OC(F)(F)F)cc2)C[C@](O)(c2ccccn2)CO1	1710	–	383	217	–	–
C[C@]1(O)C[C@@](c2cc(C(F)(F)F)ccn2)([C@H](O)c2ccccn2)C1	730	Not Active	120	33	Non-toxic	Non-toxic
C[C@]1(O)C[C@](c2cccc(OC(F)(F)F)c2)([C@H](O)c2ccccn2)C1	1310	Not Active	50	120	Non-toxic	Non-toxic
CN1CC(c2ccc(C(F)(F)F)cc2)(C(O)c2ccccn2)C1 (stereo unspecified)	6630	–	120	50	–	–
O[C@H](c1ccccn1)[C@]1(c2cccc(OC(F)(F)F)c2)C[C@@H](O)C1	80	Not Active	217	120	Non-toxic	Non-toxic
C[C@]1(O)C[C@@](c2ccnc(C(F)(F)F)c2)([C@H](O)c2ccccn2)C1	4270	Not Active	50	67	Non-toxic	Non-toxic
O[C@@]1(c2ccccn2)CC[C@H](c2ccc(C(F)(F)F)cc2)C1	610	–	350	400	–	–
O[C@]1(c2ccccn2)CC[C@H](c2ccc(C(F)(F)F)cc2)C1	540	–	1430	333	–	–
C[C@]1(O)C[C@](c2cccc(C(F)(F)F)c2)([C@H](O)c2ccccn2)C1	1550	Not Active	67	33	Non-toxic	Non-toxic
O[C@@]1(c2ccccn2)CC[C@@H](c2ccc(C(F)(F)F)cc2)C1	240	–	2520	150	–	–

Continued, in another order:

Kb [2] [nM]	Activity [4]	CL free (Liver microsome [5]) [mL/min/kg]	CL free (Liver microsome [6]) [mL/min/kg]	SMILES	Activity (Rattus norvegicus [1])	Activity (Rattus norvegicus [3])
150	–	50	67	O[C@H](c1ccccn1)[C@]1(c2ccc(Cl)c(Cl)c2)CCO1	–	–
370	–	833	267	O[C@H](c1ncccn1)C1(c2ccc(Cl)c(Cl)c2)CCC1	–	–
140	–	1050	333	O[C@H](c1ccccn1)C1(c2ccc(OC(F)(F)F)cc2)CCC1	–	–
550	–	1830	1230	OC(c1ccccn1)C1(c2ccccc2OC(F)(F)F)CCC1 (racemic)	–	–
610	–	3000	833	OC(c1ncccc1F)C1(c2ccc(Cl)c(Cl)c2)CCC1 (racemic)	–	–
1540	–	483	100	OC(c1ncccn1)C1(c2ccc(OC(F)(F)F)cc2)CCC1 (racemic)	–	–
470	–	–	–	O[C@H](c1ccccn1)[C@]1(c2ccc(Cl)c(Cl)c2)CCCO1	–	–
530	Not Active	200	83	O[C@H](c1ccccn1)[C@]1(c2ccnc(C(F)(F)F)c2)C[C@@H](O)C1	Non-toxic	Non-toxic
80	–	850	250	O[C@H](c1ccccn1)C1(c2ccc(Cl)c(Cl)c2)CC(F)(F)C1	–	–
43	–	2980	383	O[C@H](c1ccccn1)[C@@]1(c2ccc(Cl)c(Cl)c2)CCCO1	–	–
210	Not Active	100	50	O[C@H](c1ccccn1)[C@]1(c2cccc(C(F)(F)F)c2)C[C@@H](O)C1	Non-toxic	Non-toxic
80	–	1720	2220	O[C@H](c1ccccn1)C1(c2cccc(OC(F)(F)F)c2)CCC1	–	–
910	–	3170	767	OC(c1ccc(F)cn1)C1(c2ccc(Cl)c(Cl)c2)CCC1 (racemic)	–	–
3400	–	6330	1670	CC(O)(c1ccccn1)C1(c2ccc(Cl)c(Cl)c2)CCC1 (racemic)	–	–
630	–	983	417	OC(c1ccccn1)C1(c2ccc(Cl)c(Cl)c2)CCOC1 (stereo unspecified)	–	–
7370	–	417	130	OC(c1ccccn1)C1(c2ccc(Cl)c(Cl)c2)COC1 (stereo unspecified)	–	–
380	–	1000	217	O[C@H](c1ccccn1)[C@@]1(c2ccc(Cl)c(Cl)c2)CCO1	–	–
640	–	3850	533	OC(c1cc(F)ccn1)C1(c2ccc(Cl)c(Cl)c2)CCC1 (racemic)	–	–
